Measured values taken from ChEMBL document CHEMBL1157749, “Novel N2-substituted pyrazolo[3,4-d]pyrimidine adenosine A3 receptor antagonists: inhibition of A3-mediated human glioblastoma cell proliferation” (J Med Chem, 2010).
Active and inactive are the calls of the source. No cut-off for these calls is given here.

Experiments:
[1] = molecular target: T1, Adenosine receptor A1 (Homo sapiens, UniProt P30542); test: Displacement of [3H]DPCPX from human adenosine A1 receptor expressed in CHO cells; type: cell-based
T1 sequence (P30542 whole entry): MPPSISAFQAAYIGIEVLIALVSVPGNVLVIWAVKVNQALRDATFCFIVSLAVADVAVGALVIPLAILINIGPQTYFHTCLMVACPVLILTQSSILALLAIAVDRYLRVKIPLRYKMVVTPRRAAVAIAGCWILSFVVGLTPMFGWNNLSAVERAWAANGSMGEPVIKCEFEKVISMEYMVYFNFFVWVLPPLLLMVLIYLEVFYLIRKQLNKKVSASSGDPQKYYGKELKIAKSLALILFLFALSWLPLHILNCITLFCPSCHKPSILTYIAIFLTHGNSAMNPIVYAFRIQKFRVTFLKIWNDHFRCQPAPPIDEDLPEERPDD

[2] = molecular target: Adenosine receptor A2a (Homo sapiens, UniProt P29274); test: biochemical; type: cell-based, CHO
Chain of Adenosine receptor A2a (P29274 whole entry): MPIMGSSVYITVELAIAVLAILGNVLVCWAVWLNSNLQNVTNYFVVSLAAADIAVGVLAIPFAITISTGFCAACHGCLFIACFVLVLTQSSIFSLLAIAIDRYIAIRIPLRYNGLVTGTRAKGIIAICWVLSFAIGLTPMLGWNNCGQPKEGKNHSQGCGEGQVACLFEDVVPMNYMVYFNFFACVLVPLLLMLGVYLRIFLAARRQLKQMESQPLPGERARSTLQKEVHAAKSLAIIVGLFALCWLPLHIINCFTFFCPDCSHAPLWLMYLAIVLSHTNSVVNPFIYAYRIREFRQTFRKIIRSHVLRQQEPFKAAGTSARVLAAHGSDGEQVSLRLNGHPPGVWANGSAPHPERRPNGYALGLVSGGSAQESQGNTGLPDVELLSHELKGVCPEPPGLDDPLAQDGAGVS

[3] = molecular target: T2, Adenosine receptor A3 (Homo sapiens, UniProt P0DMS8); test: biochemical; type: cell-based, CHO
T2 sequence (P0DMS8 whole entry): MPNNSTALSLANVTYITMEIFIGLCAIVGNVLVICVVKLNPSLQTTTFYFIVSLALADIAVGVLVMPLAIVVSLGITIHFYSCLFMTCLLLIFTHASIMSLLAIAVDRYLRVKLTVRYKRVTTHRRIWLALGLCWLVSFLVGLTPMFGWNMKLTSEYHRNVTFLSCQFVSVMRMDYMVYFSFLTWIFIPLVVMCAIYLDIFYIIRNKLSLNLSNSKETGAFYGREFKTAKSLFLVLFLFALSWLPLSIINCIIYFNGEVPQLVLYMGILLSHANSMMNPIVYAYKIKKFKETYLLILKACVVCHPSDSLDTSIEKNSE

[4] = molecular target: T3, Adenosine deaminase (Bos taurus) (UniProt P56658); test: Inhibition of bovine spleen adenosine deaminase at 10 uM after 2 mins by spectrophotometry
T3 sequence (whole entry): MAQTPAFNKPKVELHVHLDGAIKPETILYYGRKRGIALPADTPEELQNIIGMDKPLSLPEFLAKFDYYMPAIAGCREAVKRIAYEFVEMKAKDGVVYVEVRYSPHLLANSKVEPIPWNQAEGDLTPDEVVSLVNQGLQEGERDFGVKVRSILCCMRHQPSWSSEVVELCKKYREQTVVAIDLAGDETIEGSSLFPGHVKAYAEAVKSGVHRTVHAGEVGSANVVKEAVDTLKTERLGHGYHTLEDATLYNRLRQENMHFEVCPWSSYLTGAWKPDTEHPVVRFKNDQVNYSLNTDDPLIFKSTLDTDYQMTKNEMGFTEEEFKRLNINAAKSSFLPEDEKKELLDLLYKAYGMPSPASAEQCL
In short: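 Bovine spleen ADA at 0.3 nM with 50 μM adenosine in 50 mM potassium phosphate, pH 7.2, at 30 °C. Inhibitor is tested at 10 μM with final DMSO ≤4%. Deamination is followed as the change in A262 over 2 min, against a substrate-free blank.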

[5] = molecular target: T4, Adenosine receptor A2b (Homo sapiens, UniProt P29275); test: Antagonist activity human recombinant adenosine A2B receptor expressed in CHO cells assessed as inhibition of NECA-mediated [3H]cAMP accumulation treated 15 mins before NECA challenge measured after 30 mins by liquid scintillation spectrometry; type: functional, cell-based
T4 sequence (P29275 whole entry): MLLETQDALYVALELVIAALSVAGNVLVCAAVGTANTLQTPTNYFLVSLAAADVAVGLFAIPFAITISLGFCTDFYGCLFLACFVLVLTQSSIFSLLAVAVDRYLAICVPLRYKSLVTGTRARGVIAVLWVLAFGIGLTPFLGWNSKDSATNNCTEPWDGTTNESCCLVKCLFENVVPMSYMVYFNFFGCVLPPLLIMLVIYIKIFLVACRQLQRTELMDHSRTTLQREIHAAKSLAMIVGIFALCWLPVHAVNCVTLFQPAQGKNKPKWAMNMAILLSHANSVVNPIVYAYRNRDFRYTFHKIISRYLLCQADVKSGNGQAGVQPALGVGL
In short: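 CHO cells stably expressing hA2B are pre-incubated 15 min at 37 °C in DMEM with ADA 1 U/mL and Ro 20-1724 20 μM. […] Cells are lysed in 0.4 N HCl. cAMP is measured by [3H]cAMP competition with bovine adrenal binding protein (150 min, 0 °C), with filtration and scintillation counting. Mean ± SEM, four experiments in triplicate.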

[6] = molecular target: T2, Adenosine receptor A3; test: Antagonist activity human recombinant adenosine A3 receptor expressed in CHO cells assessed as blockade of NECA-mediated inhibition of forskolin-stimulated [3H]cAMP production treated 15 mins before NECA challenge measured after 30 mins by liquid scintillation spectrometry; type: functional, cell-based
In short: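 hA3-expressing CHO cells are pre-incubated 15 min at 37 °C with ADA 1 U/mL and Ro 20-1724 20 μM. […] HCl lysates are assayed for cAMP by [3H]cAMP/binding-protein competition with scintillation read-out. IC50 is reported as mean ± SEM of four experiments in triplicate.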

[7] = test system: U-87 MG; test: Inhibition of Cl-IB-MECA-mediated human U87MG cell proliferation after 48 hrs by trypan blue exclusion assay; type: functional, cell-based, U-87MG ATCC
In short: (§1)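 U87MG cells in RPMI/10% FBS are arrested in G1 (0.5% FBS, 48 h). They are then treated 48 h with Cl-IB-MECA 100 nM or IB-MECA 12 nM, with or without antagonist at 0.1–10 nM or 0.01–5 nM. Live cells are counted by 0.4% trypan blue exclusion in a haemocytometer and expressed as % of control, mean ± SEM.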

[8] = test system: U-87 MG; test: Inhibition of IBMECA-mediated human U87MG cell proliferation after 48 hrs by trypan blue exclusion assay; type: functional, cell-based, U-87MG ATCC; in short: as §1
[9] = test system: U-87MG ATCC; test: Antiproliferative activity against human U87MG cell proliferation at 0.1 to 10 nM after 48 hrs by trypan exclusion assay; type: functional, cell-based; in short: as §1
[10] = molecular target: T2, Adenosine receptor A3; test: Antagonist activity at adenosine A3 receptor in human U87MG cells assessed as inhibition of Cl-IB-MECA-mediated ERK1/2 phosphorylation after 30 mins by ELISA; type: functional, cell-based, U-87MG ATCC
[11] = molecular target: T5, Mitogen-activated protein kinase; ERK1/ERK2 (Homo sapiens) (UniProt P27361+P28482); test: Modulation of ERK1/2 phosphorylation in human U87MG cells at 0.25 to 10 nM after 30 mins by ELISA; type: cell-based; conditions: U-87MG ATCC
T5 sequence (P27361 whole entry, looked up): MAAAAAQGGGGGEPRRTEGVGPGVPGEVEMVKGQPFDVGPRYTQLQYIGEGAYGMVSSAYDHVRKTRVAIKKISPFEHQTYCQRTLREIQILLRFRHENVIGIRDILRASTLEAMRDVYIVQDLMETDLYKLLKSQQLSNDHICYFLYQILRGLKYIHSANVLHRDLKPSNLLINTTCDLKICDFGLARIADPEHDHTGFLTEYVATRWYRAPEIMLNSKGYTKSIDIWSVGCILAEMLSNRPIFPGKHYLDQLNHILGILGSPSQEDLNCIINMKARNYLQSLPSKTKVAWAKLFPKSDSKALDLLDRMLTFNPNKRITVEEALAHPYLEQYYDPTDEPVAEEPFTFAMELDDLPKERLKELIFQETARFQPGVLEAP
T5 sequence (P28482 whole entry, looked up): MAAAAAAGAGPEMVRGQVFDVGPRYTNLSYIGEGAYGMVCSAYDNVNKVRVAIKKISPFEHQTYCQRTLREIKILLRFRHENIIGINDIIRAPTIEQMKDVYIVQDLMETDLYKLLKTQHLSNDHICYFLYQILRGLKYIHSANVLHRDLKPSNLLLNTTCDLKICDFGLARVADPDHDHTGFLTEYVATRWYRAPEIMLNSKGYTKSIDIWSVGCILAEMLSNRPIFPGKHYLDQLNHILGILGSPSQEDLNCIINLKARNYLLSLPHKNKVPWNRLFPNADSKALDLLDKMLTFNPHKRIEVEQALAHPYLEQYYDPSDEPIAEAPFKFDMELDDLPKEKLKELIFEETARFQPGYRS

[12] = Octanol-water partition coefficient, log P of the compound; type: physicochemical
[13] = test system: U-87MG ATCC; test: Antiproliferative activity against human U87MG cell proliferation at 0.01 to 5 nM after 48 hrs by trypan exclusion assay; type: functional, cell-based; in short: as §1
[14] = molecular target: T5, Mitogen-activated protein kinase; ERK1/ERK2 (Homo sapiens); test: Modulation of ERK1/2 phosphorylation in human U87MG cells at 0.05 to 1 nM after 30 mins by ELISA; type: cell-based; conditions: U-87MG ATCC
[15] = molecular target: T1, Adenosine receptor A1; test: Inhibition of human adenosine A1 receptor
In short: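 Displacement binding using membranes (30 μg protein) from CHO cells stably expressing human A1 receptor. […] Six compound concentrations were tested, in DMSO ≤2% final. Nonspecific binding was defined with 50 μM RPIA. IC50 was converted to Ki by Cheng-Prusoff; at least three determinations.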

[16] = molecular target: T6, Adenosine receptor A3 (Homo sapiens) (UniProt P0DMS8); test: Induction of adenosine A3 receptor-mediated ERK1/2 phosphorylation in human U87MG cells at 100 nM by ELISA; type: cell-based; conditions: U-87MG ATCC, TDE = time-dependent effect
T6 sequence (whole entry): T2 sequence (P0DMS8 whole entry)
In short: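 Time course in U87MG cells given 100 nM Cl-IB-MECA for 5–120 min. Phospho-ERK1/2 is read by colorimetric cell-based ELISA after fixation, with crystal violet cell-number correction. Results are % of control cells, mean ± SEM, Student t test.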

Ki [1]	Ki [2]	Ki [3]	inhibition [4]	Structure (SMILES)	other results
2500 nM	1000 nM	503 nM	inactive	Nc1nc(-c2ccccc2)nc2nn(CCc3ccccc3)cc12	–
> 10000 nM	> 10000 nM	3.7 nM	inactive	O=C(Nc1nc(-c2ccccc2)nc2nn(Cc3ccccc3)cc12)c1cccc(Cl)c1	IC50 [5]: 1330 nM; IC50 [6]: 7.6 nM
922 nM	> 10000 nM	29.1 nM	inactive	Cn1cc2c(NC(=O)Nc3cccc(Cl)c3)nc(-c3ccccc3)nc2n1	–
1700 nM	96 nM	36.3 nM	–	O=C(Nc1ccccc1)Nc1nc(-c2ccccc2)nc2nn(CCc3ccccc3)cc12	–
334 nM	728 nM	0.6 nM	inactive	Cn1cc2c(NC(=O)c3ccccc3)nc(-c3ccccc3)nc2n1	IC50 [7]: 0.17 nM; IC50 [8]: 0.41 nM; Activity [9]: inactive; IC50 [5]: 49.8 nM; IC50 [6]: 1.9 nM; IC50 [10]: 0.74 nM; Activity [11]: inactive; logP [12]: 3.8
> 10000 nM	> 10000 nM	2.9 nM	inactive	COc1ccc(NC(=O)Nc2nc(-c3ccccc3)nc3nn(Cc4ccccc4)cc23)cc1	IC50 [5]: 1470 nM; IC50 [6]: 8.2 nM
585 nM	> 10000 nM	922 nM	inactive	Cn1cc2c(N)nc(-c3ccccc3)nc2n1	–
> 10000 nM	> 10000 nM	> 1000 nM	–	COc1ccc(C(=O)Nc2ncnc3nn(Cc4ccccc4)cc23)cc1	–
1080 nM	886 nM	5.9 nM	inactive	Cn1cc2c(NC(=O)c3cccc(Cl)c3)nc(-c3ccccc3)nc2n1	–
> 10000 nM	> 10000 nM	22.1 nM	–	COc1ccc(C(=O)Nc2nc(-c3ccccc3)nc3nn(Cc4ccccc4)cc23)cc1	–
> 10000 nM	> 10000 nM	20.9 nM	inactive	Cn1cc2c(NC(=O)Nc3ccccc3)nc(-c3ccccc3)nc2n1	–
1040 nM	3180 nM	0.18 nM	inactive	COc1ccc(C(=O)Nc2nc(-c3ccccc3)nc3nn(C)cc23)cc1	IC50 [7]: 0.091 nM; IC50 [8]: 0.057 nM; Activity [13]: inactive; IC50 [5]: 53.9 nM; IC50 [6]: 2.4 nM; IC50 [10]: 0.061 nM; Activity [14]: inactive; logP [12]: 4
2400 nM	1140 nM	45.2 nM	–	COc1ccc(C(=O)Nc2nc(-c3ccccc3)nc3nn(CCc4ccccc4)cc23)cc1	–
27 nM	227 nM	43.7 nM	–	O=C(Nc1nc(-c2ccccc2)nc2nn(CCc3ccccc3)cc12)c1ccccc1	–
290 nM	> 10000 nM	2.9 nM	inactive	O=C(Nc1ccccc1)Nc1nc(-c2ccccc2)nc2nn(Cc3ccccc3)cc12	IC50 [5]: 1320 nM; IC50 [6]: 5.7 nM
> 10000 nM	> 10000 nM	121 nM	–	O=C(Nc1cccc(Cl)c1)Nc1nc(-c2ccccc2)nc2nn(Cc3ccccc3)cc12	–
> 10000 nM	4900 nM	> 1000 nM	–	O=C(Nc1ncnc2nn(Cc3ccccc3)cc12)c1cccc(Cl)c1	–
–	–	–	–	Cc1cn2c(NC(=O)c3ccccc3)nc(-c3ccccc3)nc2n1	Ki [15]: 350 nM
312 nM	121 nM	93 nM	inactive	Nc1nc(-c2ccccc2)nc2nn(Cc3ccccc3)cc12	–
> 10000 nM	> 10000 nM	358 nM	inactive	COc1ccc(NC(=O)Nc2nc(-c3ccccc3)nc3nn(C)cc23)cc1	–
> 10000 nM	> 10000 nM	> 1000 nM	–	O=C(Nc1ncnc2nn(Cc3ccccc3)cc12)c1ccccc1	–
53 nM	181 nM	3 nM	inactive	O=C(Nc1nc(-c2ccccc2)nc2nn(Cc3ccccc3)cc12)c1ccccc1	IC50 [5]: 272 nM; IC50 [6]: 53 nM
120 nM	–	–	–	CNC(=O)OC[C@H]1O[C@@H](n2cnc3c(NCc4cccc(I)c4)nc(Cl)nc32)[C@H](O)[C@@H]1O	Activity [16]: tde
> 10000 nM	> 10000 nM	> 1000 nM	–	COc1ccc(NC(=O)Nc2nc(-c3ccccc3)nc3nn(CCc4ccccc4)cc23)cc1	–
1050 nM	314 nM	22.3 nM	–	O=C(Nc1nc(-c2ccccc2)nc2nn(CCc3ccccc3)cc12)c1cccc(Cl)c1	–
> 10000 nM	> 10000 nM	> 1000 nM	–	O=C(Nc1cccc(Cl)c1)Nc1nc(-c2ccccc2)nc2nn(CCc3ccccc3)cc12	–
